The source of these data is PubChem BioAssay AID540305 (Sanford-Burnham Center for Chemical Genomics, 2011).

The source made the active and inactive calls.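 The calls were made as follows: active = mean EC50 at or below 20 µM; inactive = the rest.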

The test concerns the target CHO-XBP1 luciferase reporter, IRE1-XBP1 activation, luminescence. Briefly: IRE1-XBP1 adaptive UPR arm activators, SAR follow-up, counter-screen for UPR apoptotic arm activator project, CHO-XBP1 cells, luminescence (AID 540305). An outline of the steps:
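Dosing: compound dose-response series, final DMSO at most 1%. Material: CHO-XBP1 cells stably carrying IRE1-XBP1 luciferase reporter. Input: 1000 cells/well. Technique: Steady-Glo luminescence. Schedule: 16-18 h plating before dosing, 6 h compound exposure, 37 °C.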

As for `O=C(Nc1nc2c(F)cc(F)cc2s1)c1cccnc1`, the EC50 is > 80 µM (inactive).
The value for `O=C(Nc1ccc(S(=O)(=O)N2CCOCC2)cc1)c1ccccc1` was > 80 µM (inactive); that for `O=C(Nc1ccc(S(=O)(=O)N2CCOCC2)cc1)c1ccc([N+](=O)[O-])s1` was > 80 µM (inactive).
The result for `O=C(Nc1nc2ccc(F)cc2s1)c1ccccn1` reads > 80 µM (inactive).
The result for `O=C(Nc1ccc(S(=O)(=O)N2CCOCC2)cc1)c1ccco1` reads > 80 µM (inactive); that for `O=C(Nc1nc2c(F)cccc2s1)c1ccccn1`, > 80 µM (inactive); that for `Fc1cc(F)c2nc(NCc3ccccn3)sc2c1`, > 80 µM (inactive).
`O=C(Nc1nc2c(F)cc(F)cc2s1)c1ccncc1`: the EC50 was > 80 µM (inactive).
With `Cc1cc(C)c2nc(NC(=O)c3ccccn3)sc2c1`, the EC50 is > 80 µM (inactive).
The value for `O=C(Nc1nc2c(Cl)cc(Cl)cc2s1)c1ccccn1` was > 80 µM (inactive).
For `Cc1ccc(C(=O)Nc2ccc(S(=O)(=O)N3CCOCC3)cc2)o1`, the EC50 was > 80 µM (inactive).
In the case of `CC1CN(S(=O)(=O)c2ccc(NC(=O)c3ccco3)cc2)CC(C)O1` (stereo unspecified), the EC50 is > 80 µM (inactive).
The result for `O=C(Nc1ccc(S(=O)(=O)N2CCOCC2)cc1)c1ccc([N+](=O)[O-])cc1` reads > 80 µM (inactive).
The result for `O=C(Nc1ccc(S(=O)(=O)N2CCCC2)cc1)c1ccc([N+](=O)[O-])o1` reads > 80 µM (inactive); that for `O=C(Nc1ccc(S(=O)(=O)N2CCOCC2)cc1)c1ccc(Br)o1`, > 80 µM (inactive); that for `CC1CCN(S(=O)(=O)c2ccc(NC(=O)c3ccc([N+](=O)[O-])o3)cc2)CC1`, > 80 µM (inactive).
The result for `O=C(Nc1nc2c(F)cc(F)cc2s1)c1ccccn1` reads > 80 µM (inactive); that for `O=C(Nc1ccc(S(=O)(=O)N2CCOCC2)cc1)c1ccc([N+](=O)[O-])o1`, > 80 µM (inactive).
On to `O=C(Nc1nc2ccccc2s1)c1cccnc1`, for which the EC50 is > 80 µM (inactive).
The value for `O=C(Nc1nc2ccccc2s1)c1ccncc1` was > 80 µM (inactive); that for `CC1(C)CCN(S(=O)(=O)c2ccc(NC(=O)c3ccc([N+](=O)[O-])o3)cc2)CC1` was > 80 µM (inactive); that for `O=C(Nc1ccc(S(=O)(=O)N2CCC(O)CC2)cc1)c1ccc([N+](=O)[O-])o1` was > 80 µM (inactive).
The result for `O=C(Nc1ccc(S(=O)(=O)N2CCCCC2)cc1)c1ccc([N+](=O)[O-])o1` reads > 80 µM (inactive); that for `O=C(Nc1ccc(S(=O)(=O)N2CCNCC2)cc1)c1ccc([N+](=O)[O-])o1`, > 80 µM (inactive); that for `O=C(Nc1ccc(C(=O)N2CCOCC2)cc1)c1ccco1`, > 80 µM (inactive).
For the molecule `O=C(Nc1ccc(S(=O)(=O)N2CCOCC2)cc1)c1cccs1`, the EC50 was > 80 µM (inactive).
`O=C(Nc1ccc(S(=O)(=O)c2ccccc2)cc1)c1ccc([N+](=O)[O-])o1`: the EC50 was > 80 µM (inactive).
The result for `O=C(Nc1nc2ccccc2s1)c1ccccn1` reads > 80 µM (inactive); that for `O=C(Nc1cccc(S(=O)(=O)N2CCOCC2)c1)c1ccco1`, > 80 µM (inactive).
The result for `O=C(Nc1ccc(S(=O)(=O)C2CCCCC2)cc1)c1ccc([N+](=O)[O-])o1` reads > 80 µM (inactive); that for `O=C(Nc1nc2c(F)cc(F)cc2s1)c1ccccc1`, > 80 µM (inactive).
